We go through one compound from ChEMBL document CHEMBL4396947, “Synthesis and characterization of novel isoform-selective IP6K1 inhibitors” (Bioorg Med Chem Lett, 2019).

For assay [1], the target named is MAP kinase-interacting serine/threonine-protein kinase 2 (Homo sapiens) (UniProt Q9HBH9). The assay is described as follows: Inhibition of full length recombinant human MNK2 assessed as residual activity at 10 uM using myelin basic protein as substrate incubated for 40 mins in presence of [gamma-33P]ATP at Km concentration by radiometric assay relative to control.

Assay [2] concerns the target Tyrosine-protein kinase receptor TYRO3 (Homo sapiens) (UniProt Q06418). The assay is described as follows: Inhibition of recombinant human RSE (451 to end residues) assessed as residual activity at 10 uM using KVEKIGEGTYGVV as substrate incubated for 40 mins in presence of [gamma-33P]ATP at Km concentration by scintillation counting method relative to control.
For assay [3], the target named is Dual specificity mitogen-activated protein kinase kinase 1 (Homo sapiens) (UniProt Q02750). The assay is described as follows: Inhibition of full length recombinant human MEK1 assessed as residual activity at 10 uM using inactive MAPK2 as substrate incubated for 40 mins in presence of [gamma-33P]ATP at Km concentration by radiometric assay relative to control.
For assay [4], the target named is Insulin-like growth factor 1 receptor (Homo sapiens) (UniProt P08069). The assay can be described thus: Inhibition of human recombinant IGF1R (959 to end residues) assessed as residual activity at 10 uM using KKKSPGEYVNIEF as substrate incubated for 40 mins in presence of [gamma-33P]ATP at Km concentration by radiometric assay relative to control.
The target in assay [5] is Serine/threonine-protein kinase 10 (Homo sapiens) (UniProt O94804). The assay can be described thus: Inhibition of human recombinant LOK (1 to 348 residues) assessed as residual activity at 10 uM using RLGRDKYKTLRQI as substrate incubated for 40 mins in presence of [gamma-33P]ATP at Km concentration by radiometric assay relative to control.
The species named for assay [6] is Homo sapiens. The assay is described as follows: Inhibition of recombinant full length human PI3K p110delta/p85alpha N253S mutant assessed as residual activity at 10 uM incubated for 40 mins in presence of [gamma-33P]ATP at Km concentration by radiometric assay relative to control.
In assay [7] the target is Serine/threonine-protein kinase pim-1 (Homo sapiens) (UniProt P11309). The assay is described as follows: Inhibition of recombinant full length human PIM1 assessed as residual activity at 10 uM using KKRNRTLTV as substrate incubated for 40 mins in presence of [gamma-33P]ATP at Km concentration by radiometric assay relative to control.
Assay [8] deals with Inhibitor of nuclear factor kappa-B kinase subunit alpha (Homo sapiens) (UniProt O15111). The assay is described as follows: Inhibition of human full length recombinant IKKalpha assessed as residual activity at 10 uM using peptide as substrate incubated for 40 mins in presence of [gamma-33P]ATP at Km concentration by radiometric assay relative to control.
In assay [9] the target is Protein kinase C alpha type (Homo sapiens) (UniProt P17252). The assay can be described thus: Inhibition of recombinant full length human PKCalpha assessed as residual activity at 10 uM using histone H1 as substrate incubated for 40 mins in presence of [gamma-33P]ATP at Km concentration by radiometric assay relative to control.
Assay [10] concerns the target T1, Inositol hexakisphosphate kinase 1 (Homo sapiens, UniProt Q92551). The assay can be described thus: Binding affinity to IP6K1 (unknown origin) assessed as change in melting temperature by SYPRO orange dye-based assay. The procedure, abridged:
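Thermal shift format. Purified IP6K1 heated across a temperature gradient with the ligand at several concentrations. Binding read as the rise in protein melting temperature, including the maximal Tm shift (TmMax).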
Target sequence in this assay (Q92551 whole entry, looked up): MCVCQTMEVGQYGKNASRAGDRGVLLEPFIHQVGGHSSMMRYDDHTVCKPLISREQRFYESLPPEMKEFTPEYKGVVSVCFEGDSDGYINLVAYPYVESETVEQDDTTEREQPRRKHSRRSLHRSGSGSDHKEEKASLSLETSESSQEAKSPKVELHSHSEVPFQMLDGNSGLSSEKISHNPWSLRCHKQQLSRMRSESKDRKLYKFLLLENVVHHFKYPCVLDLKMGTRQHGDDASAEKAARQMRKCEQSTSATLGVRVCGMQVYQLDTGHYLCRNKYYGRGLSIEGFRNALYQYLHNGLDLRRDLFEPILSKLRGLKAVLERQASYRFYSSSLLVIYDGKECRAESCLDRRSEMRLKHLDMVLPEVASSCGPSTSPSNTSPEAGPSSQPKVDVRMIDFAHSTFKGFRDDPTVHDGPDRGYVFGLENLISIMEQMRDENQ

The species entered for assay [11] is Homo sapiens. The assay can be described thus: Selectivity ratio of Ki for IP6K2 (unknown origin) to Ki for IP6K1 (unknown origin). The method in brief:
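Purified IP6K1, IP6K2 and IP6K3 were each tested in an ADP-Glo Max luminescence assay optimized for IP6K, with 1 mM ATP consumed as the kinase reaction proceeds. IC50 values from each isoform were converted to Ki with the Cheng-Prusoff equation, and the Ki ratio versus IP6K1 was taken.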

Assay [12] addresses CDK7/Cyclin H/MNAT1 (Homo sapiens) (UniProt P51946+P50613+P51948). The assay is described as follows: Inhibition of human full length recombinant CDK7/cyclinH/MAT1 assessed as residual activity at 10 uM using peptide as substrate incubated for 40 mins in presence of [gamma-33P]ATP at Km concentration by radiometric assay relative to control. Format: protein-complex assay.
For assay [13], the target named is Calcium/calmodulin-dependent protein kinase type 1 (Homo sapiens) (UniProt Q14012). The assay is described as follows: Inhibition of human full length recombinant CAMKI assessed as residual activity at 10 uM using KKLRRTLSFAEPG as substrate incubated for 40 mins in presence of [gamma-33P]ATP at Km concentration by radiometric assay relative to control.
Assay [14] concerns the target T1, Inositol hexakisphosphate kinase 1. The assay is described as follows: Binding affinity to IP6K1 (unknown origin) assessed as change in melting temperature at 11.1 uM by SYPRO orange dye based assay.
Target sequence in this assay (Q92551 whole entry, looked up): as above
The target of assay [15] is Inositol hexakisphosphate kinase 2 (Homo sapiens, UniProt Q9UHH9). The assay can be described thus: Inhibition of IP6K2 (unknown origin) incubated for 30 mins using IP6 as substrate in presence of ATP by ADP-Glo reagent based luminescence assay. The method in brief:
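Luminescent ADP-Glo Max format adapted for IP6K, with purified enzyme and ATP at 1 mM, which is consumed as the kinase reaction proceeds. IC50 taken from the resulting inhibition data.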
A general note: In ADP-Glo the light output rises with the ADP produced.

Assay [16] relates to Eukaryotic elongation factor 2 kinase (Homo sapiens), O00418 [H23R]. The assay can be described thus: Inhibition of recombinant human eEF2K H23R mutant (2 to end residues) assessed as residual activity at 10 uM using RKKFGESEKTKTK as substrate incubated for 40 mins in presence of [gamma-33P]ATP at Km concentration by radiometric assay relative to control.
In assay [17] the target is Mitogen-activated protein kinase kinase kinase 7 (Homo sapiens) (UniProt O43318). The assay can be described thus: Inhibition of recombinant human TAK1 (1 to 303 residues) assessed as residual activity at 10 uM using casein as substrate incubated for 40 mins in presence of [gamma-33P]ATP at Km concentration by radiometric assay relative to control.
Assay [18] has as its target CDK6/cyclin D3 (Homo sapiens) (UniProt P30281+Q00534). The assay can be described thus: Inhibition of human full length recombinant CDK6/cyclinD3 assessed as residual activity at 10 uM using Histone H1 as substrate incubated for 40 mins in presence of [gamma-33P]ATP at Km concentration by radiometric assay relative to control. In kind it is protein-complex assay.
Assay [19] concerns the target T1, Inositol hexakisphosphate kinase 1. The assay can be described thus: Inhibition of IP6K1 (unknown origin) in presence of ATP at Km concentration by Cheng-Prusoff equation analysis. The procedure, abridged:
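Purified IP6K isoforms run in the ADP-Glo Max kinase assay with 1 mM ATP. Measured IC50 values converted to Ki with the Cheng-Prusoff equation.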
Target sequence in this assay (Q92551 whole entry): as the sequence (Q92551 whole entry, looked up) above

The target of assay [20] is PI3-kinase p110-alpha/p85-alpha (Homo sapiens) (UniProt P27986+P42336). The assay can be described thus: Inhibition of recombinant full length human PI3K p110alpha/p85alpha assessed as residual activity at 10 uM incubated for 40 mins using phosphatidylinositol-4,5 bisphosphate as substrate in presence of [gamma-33P]ATP at Km concentration by radiometric assay relative to control. Format: protein-complex assay.

Eukaryotic elongation factor 2 kinase (Homo sapiens), O00418 [H23R], sequence (O00418 whole entry H23R, the tested form may be a part): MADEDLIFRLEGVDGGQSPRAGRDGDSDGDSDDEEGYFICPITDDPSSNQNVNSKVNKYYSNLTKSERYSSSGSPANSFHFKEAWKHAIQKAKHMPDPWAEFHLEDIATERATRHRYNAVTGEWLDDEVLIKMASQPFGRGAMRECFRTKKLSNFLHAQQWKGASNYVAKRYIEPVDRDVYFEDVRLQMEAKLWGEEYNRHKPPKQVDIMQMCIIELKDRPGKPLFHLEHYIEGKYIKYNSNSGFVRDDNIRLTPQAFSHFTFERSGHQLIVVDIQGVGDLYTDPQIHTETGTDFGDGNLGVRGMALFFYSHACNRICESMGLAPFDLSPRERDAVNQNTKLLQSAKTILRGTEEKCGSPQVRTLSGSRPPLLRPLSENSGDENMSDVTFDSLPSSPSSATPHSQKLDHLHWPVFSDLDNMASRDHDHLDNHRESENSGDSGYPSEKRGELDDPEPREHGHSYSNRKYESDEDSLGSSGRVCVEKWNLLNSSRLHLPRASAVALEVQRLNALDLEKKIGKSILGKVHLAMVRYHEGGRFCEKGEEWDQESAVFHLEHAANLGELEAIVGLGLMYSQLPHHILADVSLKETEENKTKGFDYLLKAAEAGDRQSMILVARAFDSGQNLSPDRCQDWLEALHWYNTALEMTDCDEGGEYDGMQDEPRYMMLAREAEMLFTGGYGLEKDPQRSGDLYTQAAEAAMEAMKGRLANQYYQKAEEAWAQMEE
Tyrosine-protein kinase receptor TYRO3 (Homo sapiens), sequence (Q06418 whole entry): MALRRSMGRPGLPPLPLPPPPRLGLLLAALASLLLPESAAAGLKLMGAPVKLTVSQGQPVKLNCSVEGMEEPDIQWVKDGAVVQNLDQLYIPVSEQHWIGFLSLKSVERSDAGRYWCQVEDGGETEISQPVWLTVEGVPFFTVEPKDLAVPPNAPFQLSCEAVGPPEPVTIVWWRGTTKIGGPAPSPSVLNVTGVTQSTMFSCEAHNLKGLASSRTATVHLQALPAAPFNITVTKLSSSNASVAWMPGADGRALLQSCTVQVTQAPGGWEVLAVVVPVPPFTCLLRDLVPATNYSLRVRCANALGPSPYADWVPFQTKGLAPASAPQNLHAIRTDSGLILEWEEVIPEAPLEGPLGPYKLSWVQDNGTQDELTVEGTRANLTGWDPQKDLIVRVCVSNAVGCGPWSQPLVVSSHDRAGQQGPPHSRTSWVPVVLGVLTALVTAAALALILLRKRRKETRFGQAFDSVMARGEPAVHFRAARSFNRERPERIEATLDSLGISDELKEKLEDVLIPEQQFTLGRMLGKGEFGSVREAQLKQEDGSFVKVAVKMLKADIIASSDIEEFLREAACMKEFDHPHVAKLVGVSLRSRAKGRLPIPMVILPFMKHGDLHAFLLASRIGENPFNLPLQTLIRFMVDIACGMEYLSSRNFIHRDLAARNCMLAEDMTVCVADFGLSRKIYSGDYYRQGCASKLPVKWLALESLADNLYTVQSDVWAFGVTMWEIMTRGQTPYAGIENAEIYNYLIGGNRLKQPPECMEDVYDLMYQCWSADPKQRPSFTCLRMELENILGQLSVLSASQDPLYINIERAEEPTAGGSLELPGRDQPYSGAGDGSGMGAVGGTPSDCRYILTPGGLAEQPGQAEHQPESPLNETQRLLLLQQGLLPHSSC
MAP kinase-interacting serine/threonine-protein kinase 2 (Homo sapiens), sequence (Q9HBH9 whole entry, looked up): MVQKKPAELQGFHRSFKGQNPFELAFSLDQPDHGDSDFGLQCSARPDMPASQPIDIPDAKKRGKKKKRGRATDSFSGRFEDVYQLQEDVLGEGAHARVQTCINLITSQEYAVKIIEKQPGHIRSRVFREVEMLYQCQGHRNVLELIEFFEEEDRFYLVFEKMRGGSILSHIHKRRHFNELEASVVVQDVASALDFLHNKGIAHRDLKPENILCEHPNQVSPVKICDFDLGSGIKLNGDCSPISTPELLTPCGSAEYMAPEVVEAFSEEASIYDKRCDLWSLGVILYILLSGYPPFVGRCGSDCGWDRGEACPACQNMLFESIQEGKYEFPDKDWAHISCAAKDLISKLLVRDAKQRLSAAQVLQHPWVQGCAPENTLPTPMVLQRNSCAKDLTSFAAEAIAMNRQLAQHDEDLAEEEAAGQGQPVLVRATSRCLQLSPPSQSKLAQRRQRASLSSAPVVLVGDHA
Dual specificity mitogen-activated protein kinase kinase 1 (Homo sapiens), sequence (Q02750 whole entry): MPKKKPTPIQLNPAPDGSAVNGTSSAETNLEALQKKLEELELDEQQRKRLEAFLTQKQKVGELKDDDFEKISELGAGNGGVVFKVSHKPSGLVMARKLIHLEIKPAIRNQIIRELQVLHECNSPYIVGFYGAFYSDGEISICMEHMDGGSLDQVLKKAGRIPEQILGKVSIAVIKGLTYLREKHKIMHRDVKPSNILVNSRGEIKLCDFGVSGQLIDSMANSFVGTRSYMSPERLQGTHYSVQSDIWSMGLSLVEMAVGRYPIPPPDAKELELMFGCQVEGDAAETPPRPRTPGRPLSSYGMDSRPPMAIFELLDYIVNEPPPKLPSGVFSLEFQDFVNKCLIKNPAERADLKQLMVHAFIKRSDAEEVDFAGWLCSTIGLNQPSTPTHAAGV
Inhibitor of nuclear factor kappa-B kinase subunit alpha (Homo sapiens), sequence (O15111 whole entry): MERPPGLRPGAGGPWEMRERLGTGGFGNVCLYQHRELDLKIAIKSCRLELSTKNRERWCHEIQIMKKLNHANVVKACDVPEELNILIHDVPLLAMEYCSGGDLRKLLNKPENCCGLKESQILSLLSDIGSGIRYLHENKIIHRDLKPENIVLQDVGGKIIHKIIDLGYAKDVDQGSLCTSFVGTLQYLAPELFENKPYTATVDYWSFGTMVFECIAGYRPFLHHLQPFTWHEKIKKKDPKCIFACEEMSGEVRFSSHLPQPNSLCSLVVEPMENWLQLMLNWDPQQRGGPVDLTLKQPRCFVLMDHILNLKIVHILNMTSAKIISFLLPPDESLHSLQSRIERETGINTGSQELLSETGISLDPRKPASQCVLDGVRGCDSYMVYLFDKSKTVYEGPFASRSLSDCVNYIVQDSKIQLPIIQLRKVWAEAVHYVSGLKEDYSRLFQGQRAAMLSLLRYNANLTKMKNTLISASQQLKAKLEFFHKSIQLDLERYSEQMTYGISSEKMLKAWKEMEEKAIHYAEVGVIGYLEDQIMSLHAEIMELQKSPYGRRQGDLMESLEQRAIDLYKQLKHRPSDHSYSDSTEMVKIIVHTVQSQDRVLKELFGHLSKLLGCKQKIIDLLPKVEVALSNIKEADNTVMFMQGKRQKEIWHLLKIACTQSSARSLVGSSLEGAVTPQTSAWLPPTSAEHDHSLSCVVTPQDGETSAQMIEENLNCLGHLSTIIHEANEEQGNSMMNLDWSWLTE
Serine/threonine-protein kinase pim-1 (Homo sapiens), sequence (P11309 whole entry, looked up): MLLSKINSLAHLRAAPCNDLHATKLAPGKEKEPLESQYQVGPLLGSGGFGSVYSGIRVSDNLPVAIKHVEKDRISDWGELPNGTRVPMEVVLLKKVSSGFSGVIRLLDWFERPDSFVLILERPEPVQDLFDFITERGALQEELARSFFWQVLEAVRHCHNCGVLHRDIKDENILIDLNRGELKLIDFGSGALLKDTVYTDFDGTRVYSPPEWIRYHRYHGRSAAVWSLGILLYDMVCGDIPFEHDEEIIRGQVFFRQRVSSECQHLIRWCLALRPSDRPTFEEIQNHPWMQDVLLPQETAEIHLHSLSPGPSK

What is called ΔTm is the shift of the melting midpoint relative to a reference. The IC50 is the concentration needed to halve the response being measured. The Ki is a dissociation constant, usually derived from enzyme kinetics or from competition with a known ligand. As for `COc1ccc2c(CCNc3nc(NCc4ccc(=O)[nH]c4)c4nc[nH]c4n3)c[nH]c2c1`, the Activity in assay [1] came to 76%; in assay [2] it was 91%; in assay [3], 11%; in assay [4], 86%; in assay [5], 97%; in the assay filed under Homo sapiens [6] it was 95%. The Activity was determined as 82% in assay [7]; 109% in [8]; 86% in assay [9]; 48% in [12]; 77% in assay [13]; 46% in [16]. In addition, the Activity in [17] came out at 66%; in [18], 82%; in [20] it was 99%. Besides, the ΔTm came to 6.6 °C in assay [10] and 5.5 °C in assay [14]. The Ratio Ki in the assay listed under Homo sapiens [11] was determined as 24.4. Besides, in [15], the IC50 turned out to be 20 µM. For the same compound, the Ki in [19] was found to be 200 nM.
